Experimental data reported in ChEMBL document CHEMBL1125728, “Dopamine autoreceptor agonists as potential antipsychotics. 2. (Aminoalkoxy)-4H-1-benzopyran-4-ones” (J Med Chem, 1991).

System: Rattus norvegicus
Experiment: Percentage of rats showing signs of stereotyped behavior at 0.3 mg/kg subcutaneous dose and animals observed for 60 min postdose.
Format: functional
Details: not given

Compound	Animals [%]
CN1CCc2cccc3c2[C@H]1Cc1ccc(O)c(O)c1-3 [APOMORPHINE]	100

System: Rattus norvegicus
Experiment: Compound tested for its effective dose to inhibit rat locomotor activity after sc administration of the compound.
Format: functional
Details: not given
In short: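 Rats dosed sc, with locomotor activity recorded for 30 min immediately after dosing. ED50 generated from four to five doses using 5–12 animals per dose, reported with ±95% confidence limits.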

Compound	ED50 [mg/kg]
C1=C(c2ccccc2)CCN(CCCCc2c[nH]c3ccccc23)C1	4.69
CCCN1CCCC(c2ccccc2)C1 (single isomer, unassigned; (+))	3
CN1CCc2cccc3c2[C@H]1Cc1ccc(O)c(O)c1-3 [APOMORPHINE]	0.03

System: Mus musculus
Experiment: Inhibition of mouse intraperitoneally.
Format: functional
Details: ip
In short: (§1)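 Inhibition of exploratory locomotor activity, scored together with motor coordination (ataxia). ED50 generated from four to five doses, with 5–12 animals per dose.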

Compound	ED50 [mg/kg]
O=c1ccoc2cc(OCCCN3CCN(c4ncccn4)CC3)ccc12	12.4
O=c1ccoc2cc(OCCCN3CCc4[nH]c5ccc(F)cc5c4C3)ccc12	7.5
C1=C(c2ccccc2)CCN(CCCCc2c[nH]c3ccccc23)C1	0.1
CN1CCc2cccc3c2[C@H]1Cc1ccc(O)c(O)c1-3 [APOMORPHINE]	6.4
O=C1CN(CCCOc2ccc3c(=O)ccoc3c2)CC(=O)N1c1ccccc1	> 30
O=c1ccoc2cc(OCCCN3CCCN(c4ccccc4)CC3)ccc12	> 30
CCN(CCCOc1ccc2c(=O)ccoc2c1)CCCc1ccccc1	> 30
O=c1ccoc2cc(OCCCN3CCc4ccccc4C3)ccc12	30
Nc1cccc(OCCCN2CCN(c3ccccc3)CC2)c1	1.3
O=c1ccoc2ccc(OCCCCN3CCN(c4ncccn4)CC3)cc12	3.6
O=c1ccoc2cc(OCCCN3CCN(c4cnccn4)CC3)ccc12	26.3
O=c1ccoc2cc(OCCCN3CCc4c(oc5ccccc45)C3)ccc12	13.5
O=c1ccoc2cc(OCCCN3CCN(c4ccc(Cl)c(Cl)c4)CC3)ccc12	14
O=c1ccoc2cc(OCCCN3CCC=C(c4ccccc4)C3)ccc12	30.3
O=c1ccoc2cc(OCCCN3CCN(Cc4ccccc4)CC3)ccc12	> 30

System: Rattus norvegicus
Experiment: Percentage of rats showing signs of stereotyped behavior at 30 mg/kg peroral dose and animals observed for 60 min postdose.
Format: functional
Details: route oral

Compound	Animals [%]
O=c1ccoc2ccc(OCCCCN3CCN(c4ccccc4)CC3)cc12	0
C1=C(c2ccccc2)CCN(CCCCc2c[nH]c3ccccc23)C1	0

System: Mus musculus
Experiment: Compound was tested for inhibition of mouse locomotor activity after being administered intraperitoneally.
Details: ip

Compound	ED50 [mg/kg]
CN1CCc2cccc3c2[C@H]1Cc1ccc(O)c(O)c1-3 [APOMORPHINE]	> 30

System: not listed separately
Experiment: Compound tested for its liability for extrapyramidal side effects (EPS) in terms of no. of animals showing signs of EPS/no. of animals tested upon peroral administration at a dose of 2.5 mg/Kg; 3/3
Format: functional
Details: not given

Compound	EPS
CSc1ccc2c(c1)N(CCC1CCCCN1C)c1ccccc1S2 (stereo unspecified) [THIORIDAZINE]	3

System: Rattus norvegicus
Experiment: Compound was tested for inhibition of […] locomotor activity after being administered perorally.
Format: functional
Details: po
In short: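 Mice dosed orally and scored for inhibition of exploratory locomotor activity, with motor coordination (ataxia) also checked. ED50 generated from four to five doses using 5–12 animals per dose.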

Compound	ED50 [mg/kg]
C1=C(c2ccccc2)CCN(CCCCc2c[nH]c3ccccc23)C1	4.8

System: not listed separately
Experiment: Compound was tested for its inhibition of Sidman avoidance after peroral administration in Squirrel monkeys.
Format: functional
Details: po
In short: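 Sidman avoidance in mature squirrel monkeys, oral dosing. ED50 ± SEM generated from three doses, four animals per dose.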

Compound	ED50 [mg/kg]
CSc1ccc2c(c1)N(CCC1CCCCN1C)c1ccccc1S2 (stereo unspecified) [THIORIDAZINE]	3.9

System: Rattus norvegicus
Experiment: Percentage of rats showing signs of stereotyped behavior at 15 mg/kg peroral dose and followed 1 hr later by 10 mg/kg sc of SKF-38393 and animals observed for 60 min postdose before being
Format: functional
Details: not given
In short: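 Part 2: oral dose given to naive rats, six per dose, followed 1 h later by SKF 38393 (10 mg/kg sc). Stereotypy (repetitive rearing, head-swaying, sniffing, licking, gnawing lasting ≥5 s) rated over 60 min. Reported as percent of rats affected.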

Compound	Animals [%]
O=c1ccoc2ccc(OCCCCN3CCN(c4ccccc4)CC3)cc12	0

System: Rattus norvegicus
Experiment: Inhibition of rat locomotor activity after being administered perorally.
Format: functional
Details: po
In short: as §1

Compound	ED50 [mg/kg]
O=c1ccoc2cc(OCCCN3CCN(c4ncccn4)CC3)ccc12	15.6
O=c1ccoc2cc(OCCCN3CCc4[nH]c5ccc(F)cc5c4C3)ccc12	5.5
O=c1ccoc2ccc(OCCCCN3CCN(c4ncccn4)CC3)cc12	8.2
O=c1ccoc2cc(OCCCN3CCc4c(oc5ccccc45)C3)ccc12	> 30

System: Rattus norvegicus
Experiment: Compound tested for % reversal of DOPA accumulation at an intraperitoneal dose of 30 mg/kg.
Format: functional
Details: not given
In short: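 Rats dosed 1 h before sacrifice, with GBL (750 mg/kg ip) at 30 min and NSD 1015 (100 mg/kg ip) at 25 min before sacrifice. Striatal DOPA measured by HPLC with electrochemical detection. Value is percent reversal of the GBL-induced DOPA rise.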

Compound	Reversal [%]
O=c1ccoc2ccc(OCCCCN3CCN(c4ccccc4)CC3)cc12	84
O=c1ccoc2cc(OCCCN3CCc4[nH]c5ccc(F)cc5c4C3)ccc12	-44
CN1CCc2cccc3c2[C@H]1Cc1ccc(O)c(O)c1-3 [APOMORPHINE]	104
O=c1ccoc2ccc(OCCCCN3CCN(c4ncccn4)CC3)cc12	100
O=c1ccoc2cc(OCCCN3CCc4c(oc5ccccc45)C3)ccc12	29

System: Rattus norvegicus
Experiment: Percentage of rats showing signs of stereotyped behavior at 30 mg/kg peroral dose and followed 1 hr later by 10 mg/kg sc of SKF-38393 and animals observed for 60 min postdose before being
Format: functional
Details: not given
In short: (§2)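 Naive rats, six per dose, received compound, then SKF 38393 (10 mg/kg sc) 1 h later. They were rated for repetitive rearing, head-swaying, sniffing, licking and gnawing of at least 5 s duration. Result given as the percentage of rats showing stereotypy.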

Compound	Animals [%]
C1=C(c2ccccc2)CCN(CCCCc2c[nH]c3ccccc23)C1	0

System: Rattus norvegicus
Experiment: Percentage of rats showing signs of stereotyped behavior at 30 mg/kg subcutaneous dose and followed 1 hr later by 10 mg/kg sc of SKF-38393 and animals observed for 30 min postdose before being
Format: functional
Details: not given
In short: as §2

Compound	Animals [%]
CCCN1CCCC(c2ccccc2)C1 (single isomer, unassigned; (+))	100

System: Rattus norvegicus
Experiment: Percentage of rats showing signs of stereotyped behavior at 30 mg/kg subcutaneous dose and animals observed for 30 min postdose.
Format: functional
Details: not given

Compound	Animals [%]
CCCN1CCCC(c2ccccc2)C1 (single isomer, unassigned; (+))	16

System: Rattus norvegicus
Experiment: Compound tested for % inhibition of DA neuronal firing at an intraperitoneal dose of 2.5 mg/kg.
Format: functional
Details: ip

Compound	inhibition in vivo at 2.5 mg/kg [%]
O=c1ccoc2ccc(OCCCCN3CCN(c4ccccc4)CC3)cc12	94
CN1CCc2cccc3c2[C@H]1Cc1ccc(O)c(O)c1-3 [APOMORPHINE]	100
O=c1ccoc2ccc(OCCCCN3CCN(c4ncccn4)CC3)cc12	100

Target: Dopamine receptor
Experiment: Compound was tested for inhibitory binding activity against Dopamine receptor in rat striatal membranes using [3H]HAL as the radioligand.
Format: cell membranes, Striatum, Membrane
Details: not given
In short: (§3)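 [3H]Haloperidol displacement from rat striatal DA receptors, run in duplicate. IC50 obtained by nonlinear regression from four to five concentrations.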

IC50 [nM]	Compound
884	O=c1ccoc2cc(OCCCN3CCCN(c4ccccc4)CC3)ccc12
349	O=c1ccoc2ccc(OCCCCN3CCN(c4ncccn4)CC3)cc12
243	O=c1ccoc2cc(OCCCN3CCC=C(c4ccccc4)C3)ccc12

System: Rattus norvegicus
Experiment: Compound tested for its effect on reversal of 6-OHDA induced depression in rats after sc administration.
Format: functional
Details: not given
In short: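 Rats lesioned at least 1 month earlier with 6-OHDA (20 μg icv) plus pargyline (50 mg/kg ip) and desipramine (25 mg/kg ip), giving about 90% brain DA depletion. Drug given sc, then locomotor activity recorded for 30 min from dosing. ED200 estimated from three or four doses, six rats per dose.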

Compound	ED200 [mg/kg]
C1=C(c2ccccc2)CCN(CCCCc2c[nH]c3ccccc23)C1	0.29
CCCN1CCCC(c2ccccc2)C1 (single isomer, unassigned; (+))	0.48
CN1CCc2cccc3c2[C@H]1Cc1ccc(O)c(O)c1-3 [APOMORPHINE]	0.005

Target: Dopamine receptor (Rattus norvegicus) (UniProt P25115+P19020+P30729+P18901+P61169)
Experiment: Inhibitory binding activity against dopamine receptor in rat striatal membranes using [3H]HAL as the radioligand.
Format: cell membranes
Parameters: concentration or dose not given beside the values
Details: Striatum; Membrane; concentration not given here
In short: as §3

Compound	inhibition [%]
O=C1CN(CCCOc2ccc3c(=O)ccoc3c2)CC(=O)N1c1ccccc1	0
CCN(CCCOc1ccc2c(=O)ccoc2c1)CCCc1ccccc1	26
O=c1ccoc2cc(OCCCN3CCc4ccccc4C3)ccc12	50
O=c1ccoc2cc(OCCCN3CCc4c(oc5ccccc45)C3)ccc12	8

The next lines start with the values.

inhibition [%]	Compound
73	O=c1ccoc2ccc(OCCCCN3CCN(c4ccccc4)CC3)cc12
0	O=c1ccoc2cc(OCCCN3CCN(c4ncccn4)CC3)ccc12
17	O=c1ccoc2cc(OCCCN3CCN(c4cnccn4)CC3)ccc12
23	O=c1ccoc2cc(OCCCN3CCN(c4ccc(Cl)c(Cl)c4)CC3)ccc12
31	O=c1ccoc2cc(OCCCN3CCN(Cc4ccccc4)CC3)ccc12
